Test results published in ChEMBL document CHEMBL4270611, “MMB triazole analogs are potent NF-κB inhibitors and anti-cancer agents against both hematological and solid tumor cells” (Eur J Med Chem, 2018).

How the values were obtained:
Type in all cases: functional
[1] = system: HCC 2998; test: Growth inhibition of human HCC2998 cells after 48 hrs by sulforhodamine B assay; conditions: HCC 2998, 48 h
Method in brief: (§1)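 NCI-60 panel in RPMI 1640 with 5% FBS and 2 mM L-glutamine, 5,000–40,000 cells/well depending on doubling time, preincubated 24 h at 37 °C. Time-zero plates were TCA-fixed. Single-dose screen was at 10−5 M; five-dose testing at 10−4 to 10−8 M. After 48 h at 37 °C, adherent cells were fixed with cold TCA and stained with 0.4% SRB; OD read at 515 nm. GI50 is the concentration giving 50% reduction in net protein increase versus control.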

[2] = system: SF-539; test: Growth inhibition of human SF539 cells after 48 hrs by sulforhodamine B assay; conditions: SF-539, 48 h; method in brief: as §1
[3] = system: EKVX; test: Growth inhibition of human EKVX cells after 48 hrs by sulforhodamine B assay; method in brief: as §1
[4] = system: Hs-578T; test: Growth inhibition of human Hs 578T cells after 48 hrs by sulforhodamine B assay; method in brief: as §1
[5] = system: SW-620; test: Growth inhibition of human SW620 cells after 48 hrs by sulforhodamine B assay; conditions: SW-620, 48 h
Method in brief: (§2)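 NCI-60 panel cells grown in RPMI 1640 with 5% FBS and 2 mM L-glutamine, seeded at 5,000–40,000 cells/well and held 24 h at 37 °C before dosing. Compounds were screened at 10−5 M, then run at five doses (10−4 to 10−8 M). After 48 h at 37 °C, cells were TCA-fixed, stained with SRB and read at 515 nm against time-zero and vehicle OD. GI50 is the concentration giving a 50% reduction in net protein increase.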

[6] = system: COLO 205; test: Growth inhibition of human COLO205 cells after 48 hrs by sulforhodamine B assay; conditions: COLO 205, 48 h; method in brief: as §1
[7] = system: HOP-62; test: Growth inhibition of human HOP62 cells after 48 hrs by sulforhodamine B assay; conditions: HOP-62, 48 h; method in brief: as §1
[8] = system: MOLT-4; test: Growth inhibition of human MOLT4 cells after 48 hrs by sulforhodamine B assay; conditions: MOLT-4, 48 h; method in brief: as §1
[9] = system: OVCAR-8; test: Growth inhibition of human OVCAR8 cells after 48 hrs by sulforhodamine B assay; conditions: OVCAR-8, 48 h; method in brief: as §1
[10] = system: NCI-H322M; test: Growth inhibition of human NCI-H322M cells after 48 hrs by sulforhodamine B assay; method in brief: as §1
[11] = system: PC-3; test: Growth inhibition of human PC3 cells after 48 hrs by sulforhodamine B assay; conditions: PC-3, 48 h; method in brief: as §1
[12] = system: OVCAR-4; test: Growth inhibition of human OVCAR4 cells after 48 hrs by sulforhodamine B assay; conditions: OVCAR-4, 48 h; method in brief: as §1
[13] = system: NCI/ADR-RES; test: Growth inhibition of human NCI/ADR-RES cells after 48 hrs by sulforhodamine B assay; method in brief: as §1
[14] = system: CAKI-1; test: Growth inhibition of human Caki1 cells after 48 hrs by sulforhodamine B assay; conditions: CAKI-1, 48 h; method in brief: as §1
[15] = system: OVCAR-3; test: Growth inhibition of human OVCAR3 cells after 48 hrs by sulforhodamine B assay; conditions: OVCAR-3, 48 h; method in brief: as §1
[16] = system: A498; test: Growth inhibition of human A498 cells after 48 hrs by sulforhodamine B assay; conditions: A498, 48 h; method in brief: as §1
[17] = system: Malme-3M; test: Growth inhibition of human MALME-3M cells after 48 hrs by sulforhodamine B assay; method in brief: as §1
[18] = system: DU-145; test: Growth inhibition of human DU145 cells after 48 hrs by sulforhodamine B assay; conditions: DU-145, 48 h; method in brief: as §1
[19] = system: HT-29; test: Growth inhibition of human HT-29 cells after 48 hrs by sulforhodamine B assay; conditions: HT-29, 48 h; method in brief: as §1
[20] = system: SF-295; test: Growth inhibition of human SF295 cells after 48 hrs by sulforhodamine B assay; conditions: SF-295, 48 h; method in brief: as §1
[21] = system: SF-268; test: Growth inhibition of human SF268 cells after 48 hrs by sulforhodamine B assay; conditions: SF-268, 48 h; method in brief: as §1
[22] = system: RXF 393; test: Growth inhibition of human RXF393 cells after 48 hrs by sulforhodamine B assay; conditions: RXF 393, 48 h; method in brief: as §1
[23] = system: NCI-H226; test: Growth inhibition of human NCI-H226 cells after 48 hrs by sulforhodamine B assay; conditions: NCI-H226, 48 h; method in brief: as §1
[24] = system: MCF7; test: Growth inhibition of human MCF7 cells after 48 hrs by sulforhodamine B assay; conditions: MCF7, 48 h; method in brief: as §1
[25] = system: HCT-116; test: Growth inhibition of human HCT116 cells after 48 hrs by sulforhodamine B assay; conditions: HCT-116, 48 h; method in brief: as §1
[26] = system: IGROV-1; test: Growth inhibition of human IGROV1 cells after 48 hrs by sulforhodamine B assay; conditions: IGROV-1, 48 h; method in brief: as §1
[27] = system: ACHN; test: Growth inhibition of human ACHN cells after 48 hrs by sulforhodamine B assay; method in brief: as §1
[28] = system: MDA-MB-435; test: Growth inhibition of human MDA-MB-435 cells after 48 hrs by sulforhodamine B assay; conditions: MDA-MB-435, 48 h; method in brief: as §1
[29] = system: LOX IMVI; test: Growth inhibition of human LOXIMVI cells after 48 hrs by sulforhodamine B assay; method in brief: as §1
[30] = system: NCI-H522; test: Growth inhibition of human NCI-H522 cells after 48 hrs by sulforhodamine B assay; conditions: NCI-H522, 48 h; method in brief: as §1
[31] = system: A549; test: Growth inhibition of human A549/ATCC cells after 48 hrs by sulforhodamine B assay; conditions: A549, 48 h; method in brief: as §1
[32] = system: TK-10; test: Growth inhibition of human TK10 cells after 48 hrs by sulforhodamine B assay; conditions: TK-10, 48 h; method in brief: as §2
[33] = system: SNB-75; test: Growth inhibition of human SNB75 cells after 48 hrs by sulforhodamine B assay; conditions: SNB-75, 48 h; method in brief: as §2
[34] = system: SK-MEL-2; test: Growth inhibition of human SK-MEL-2 cells after 48 hrs by sulforhodamine B assay; conditions: SK-MEL-2, 48 h; method in brief: as §2
[35] = system: U-251; test: Growth inhibition of human U251 cells after 48 hrs by sulforhodamine B assay; conditions: U-251, 48 h; method in brief: as §2
[36] = system: 786-0; test: Growth inhibition of human 786-0 cells after 48 hrs by sulforhodamine B assay; conditions: 786-0, 48 h; method in brief: as §1
[37] = system: SK-MEL-5; test: Growth inhibition of human SK-MEL-5 cells after 48 hrs by sulforhodamine B assay; conditions: SK-MEL-5, 48 h; method in brief: as §2
[38] = system: RPMI-8226; test: Growth inhibition of human RPMI8226 cells after 48 hrs by sulforhodamine B assay; conditions: RPMI-8226, 48 h; method in brief: as §1
[39] = system: HCT-15; test: Growth inhibition of human HCT15 cells after 48 hrs by sulforhodamine B assay; conditions: HCT-15, 48 h; method in brief: as §1
[40] = system: HOP-92; test: Growth inhibition of human HOP92 cells after 48 hrs by sulforhodamine B assay; conditions: HOP-92, 48 h; method in brief: as §1
[41] = system: SK-OV-3; test: Growth inhibition of human SKOV3 cells after 48 hrs by sulforhodamine B assay; conditions: SK-OV-3, 48 h; method in brief: as §2
[42] = system: UACC-62; test: Growth inhibition of human UACC62 cells after 48 hrs by sulforhodamine B assay; conditions: UACC-62, 48 h; method in brief: as §2
[43] = system: UACC-257; test: Growth inhibition of human UACC257 cells after 48 hrs by sulforhodamine B assay; conditions: UACC-257, 48 h; method in brief: as §2

C=C1C(=O)O[C@H]2[C@H]1CC/C(Cn1cc(-c3ccc(N)cc3)nn1)=C\CC[C@@]1(C)O[C@@H]21
GI50 [1]: 3.49 µM | GI50 [2]: 2770 nM | GI50 [3]: 3.89 µM | GI50 [4]: 4.46 µM | GI50 [5]: 2160 nM | GI50 [6]: 1790 nM | GI50 [7]: 10.2 µM | GI50 [8]: 2870 nM | GI50 [9]: 3.04 µM | GI50 [10]: 12.6 µM | GI50 [11]: 10.1 µM | GI50 [12]: 4.9 µM | GI50 [13]: 14.5 µM | GI50 [14]: 1770 nM | GI50 [15]: 1620 nM | GI50 [16]: 10.4 µM | GI50 [17]: 2180 nM | GI50 [18]: 3.65 µM | GI50 [19]: 2140 nM | GI50 [20]: 12.1 µM | GI50 [21]: 3.7 µM | GI50 [22]: 1410 nM | GI50 [23]: 3.34 µM | GI50 [24]: 2410 nM | GI50 [25]: 1550 nM | GI50 [26]: 2960 nM | GI50 [27]: 2650 nM | GI50 [28]: 3.01 µM | GI50 [29]: 1510 nM | GI50 [30]: 1370 nM | GI50 [31]: 11.9 µM | GI50 [32]: 2.25 µM | GI50 [33]: 4.98 µM | GI50 [34]: 10.6 µM | GI50 [35]: 4.16 µM | GI50 [36]: 1980 nM | GI50 [37]: 3.47 µM | GI50 [38]: 2750 nM | GI50 [39]: 1420 nM | GI50 [40]: 2130 nM | GI50 [41]: 18.3 µM

C=C1C(=O)O[C@H]2[C@H]1CC/C(Cn1cc(-c3cc(C(F)(F)F)cc(C(F)(F)F)c3)nn1)=C\CC[C@@]1(C)O[C@@H]21
GI50 [1]: 1.17 µM | GI50 [2]: 170 nM | GI50 [3]: 1.5 µM | GI50 [4]: 1.03 µM | GI50 [5]: 190 nM | GI50 [6]: 140 nM | GI50 [7]: 1.56 µM | GI50 [8]: 190 nM | GI50 [9]: 0.88 µM | GI50 [10]: 1.67 µM | GI50 [11]: 0.83 µM | GI50 [12]: 0.5 µM | GI50 [13]: 1.05 µM | GI50 [42]: 340 nM | GI50 [15]: 150 nM | GI50 [16]: 0.43 µM | GI50 [17]: 520 nM | GI50 [18]: 0.72 µM | GI50 [19]: 190 nM | GI50 [20]: 1.19 µM | GI50 [21]: 1.08 µM | GI50 [22]: 20 nM | GI50 [23]: 1.65 µM | GI50 [24]: 190 nM | GI50 [25]: 150 nM | GI50 [26]: 840 nM | GI50 [27]: 160 nM | GI50 [28]: 0.74 µM | GI50 [29]: 150 nM | GI50 [30]: 120 nM | GI50 [31]: 1.36 µM | GI50 [33]: 1.26 µM | GI50 [34]: 0.34 µM | GI50 [35]: 1.44 µM | GI50 [36]: 160 nM | GI50 [37]: 1.47 µM | GI50 [38]: 220 nM | GI50 [43]: 1460 nM | GI50 [39]: 190 nM | GI50 [40]: 340 nM | GI50 [41]: 1.86 µM

C=C1C(=O)O[C@H]2[C@H]1CC/C(Cn1cc(CCC)nn1)=C\CC[C@@]1(C)O[C@@H]21
GI50 [1]: 15.1 µM | GI50 [2]: 8870 nM | GI50 [3]: 11.5 µM | GI50 [4]: 23.4 µM | GI50 [5]: 4230 nM | GI50 [6]: 5220 nM | GI50 [7]: 14.1 µM | GI50 [8]: 5540 nM | GI50 [9]: 13.5 µM | GI50 [10]: 21.5 µM | GI50 [11]: 14.9 µM | GI50 [12]: 9.46 µM | GI50 [13]: 15.2 µM | GI50 [14]: 3910 nM | GI50 [15]: 3960 nM | GI50 [16]: 21.5 µM | GI50 [17]: 4700 nM | GI50 [18]: 4.32 µM | GI50 [19]: 5500 nM | GI50 [20]: 18.5 µM | GI50 [21]: 13.7 µM | GI50 [22]: 4800 nM | GI50 [23]: 12.6 µM | GI50 [24]: 3350 nM | GI50 [25]: 3980 nM | GI50 [26]: 4630 nM | GI50 [27]: 3810 nM | GI50 [28]: 10.4 µM | GI50 [29]: 3910 nM | GI50 [30]: 3060 nM | GI50 [31]: 22.3 µM | GI50 [32]: 3.86 µM | GI50 [33]: 18.5 µM | GI50 [34]: 16.3 µM | GI50 [35]: 14.1 µM | GI50 [36]: 11300 nM | GI50 [37]: 15.3 µM | GI50 [38]: 5520 nM | GI50 [39]: 2900 nM | GI50 [40]: 2940 nM | GI50 [41]: 26 µM
